Data taken from ChEMBL document CHEMBL5329223, “Newly synthesized 6-substituted piperazine/phenyl-9-cyclopentyl containing purine nucleobase analogs act as potent anticancer agents and induce apoptosis via inhibiting Src in hepatocellular carcinoma cells” (RSC Med Chem, 2023).
The source made the active and inactive calls. The rule behind the calls is not given here.

Assays:
Mahlavu [1] = experiment: Cytotoxicity against human Mahlavu cells assessed as cell growth inhibition incubated for 72 hrs by SRB assay; format: functional, cell-based
Method in brief: (§1)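 Cells seeded at 1000–3000 per well, treated after 24 h with 2.5–40 μM (40, 20, 10, 5, 2.5 μM) for 72 h, in duplicate or triplicate; DMSO negative control. Fixed with 10% TCA 1 h at 4 °C, stained with 0.4% SRB in 1% acetic acid, dye solubilized in 10 mM TBS, A515 read; OD normalized to DMSO control, IC50 from growth-inhibition curves.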

SNU-423 = experiment: Cytotoxicity against human SNU-423 cells assessed as cell growth inhibition incubated for 72 hrs by SRB assay; format: functional, cell-based; settings: SNU-423, 72 h; method in brief: as §1
HCT-116 = experiment: Cytotoxicity against human HCT-116 cells assessed as cell growth inhibition incubated for 72 hrs by SRB assay; format: functional, cell-based; settings: HCT-116, 72 h; method in brief: as §1
Huh-7 [2] = experiment: Upregulation of intracellular ATP level in human Huh-7 cells at 5 uM incubated for 72 hrs by Kinase Glo assay; format: functional, cell-based
Method in brief: (§2)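 Huh7 and Mahlavu cells grown 24 h, then treated with 5 μM for 72 h. Lysates protein-normalized by Bradford; ATP read by Kinase-Glo Plus luminescence per kit protocol. Staurosporine positive control, DMSO negative control.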

Huh-7 [3] = experiment: Induction of apoptosis in human Huh-7 cells assessed as increase in PARP-1 cleavage at 5 uM incubated for 72 hrs by Western blot analysis; format: functional, cell-based
Method in brief: (§3)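 Huh7 cells (300 000 per dish) treated 24 h after seeding with 5 μM or DMSO for 72 h. Immunoblot for PARP-1, phospho-Src Tyr416, Src, Rb, phospho-Rb Ser807/811, Cdk2; calnexin and actin as loading controls.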

SNU-182 = experiment: Cytotoxicity against human SNU-182 cells assessed as cell growth inhibition incubated for 72 hrs by SRB assay; format: functional, cell-based; settings: SNU-182, 72 h; method in brief: as §1
Huh-7 [4] = experiment: Induction of cell cycle arrest in human Huh-7 cells assessed as increase in accumulation of cells at subG1 phase at 5 uM incubated for 72 hrs by PI staining based flow cytometry; format: functional
Method in brief: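 Huh7 and Mahlavu cells serum-starved 24 h to synchronize, then given 5 μM or DMSO in fresh growth medium for 72 h. Trypsinized, fixed in ice-cold 70% ethanol at least 3 h at −20 °C, PI-stained with a cell cycle kit, analyzed by flow cytometry for SubG1.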

[5] = target: Proto-oncogene tyrosine-protein kinase Src (Homo sapiens) (UniProt P12931); experiment: Inhibition of Src activation in human Huh-7 cells assessed as decrease in cyclin E level at 5 uM incubated for 72 hrs by Western blot analysis; format: cell-based; method in brief: as §3
SNU-449 = experiment: Cytotoxicity against human SNU-449 cells assessed as cell growth inhibition incubated for 72 hrs by SRB assay; format: functional, cell-based; settings: SNU-449, 72 h; method in brief: as §1
[6] = target: Tyrosine-protein kinase BTK (Homo sapiens) (UniProt Q06187); experiment: Inhibition of human BTK at 5 uM by Kinomescan profiling analysis relative to control
Method in brief: (§4)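 Compounds in DMSO screened by KINOMEScan against a panel of human kinases for direct interaction, at 5000 nM or 10 000 nM depending on compound; scores calculated relative to DMSO negative control.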

[7] = target: ALK tyrosine kinase receptor (Homo sapiens) (UniProt Q9UM73); experiment: Inhibition of human ALK at 5 uM by Kinomescan profiling analysis relative to control; method in brief: as §4
[8] = target: Proto-oncogene tyrosine-protein kinase Src (Homo sapiens) (UniProt P12931); experiment: Inhibition of Src activation in human Huh-7 cells assessed as decrease in phosphorylated Src level at 5 uM incubated for 72 hrs by Western blot analysis; format: cell-based; method in brief: as §3
Huh-7 [9] = experiment: Induction of morphological changes in human Huh-7 cells assessed as horseshoe-like condensed nuclei at 5 uM incubated for 72 hrs by Hoechst 33258 dye based microscopy; format: functional, cell-based
Method in brief: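 Huh7 cells on coverslips (50 000 per well) given 5 μM or DMSO 24 h after seeding for 72 h; permeabilized with ice-cold methanol 10 min, Hoechst 33258 stain 5 min in the dark, imaged by fluorescence microscopy with 40× objective.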

SNU-398 = experiment: Cytotoxicity against human SNU-398 cells assessed as cell growth inhibition incubated for 72 hrs by SRB assay; format: functional, cell-based; settings: SNU-398, 72 h; method in brief: as §1
PLC = experiment: Cytotoxicity against human PLC cells assessed as cell growth inhibition incubated for 72 hrs by SRB assay; format: functional, cell-based; method in brief: as §1
SNU-475 = experiment: Cytotoxicity against human SNU-475 cells assessed as cell growth inhibition incubated for 72 hrs by SRB assay; format: functional, cell-based; settings: SNU-475, 72 h; method in brief: as §1
HepG2 = experiment: Cytotoxicity against human HepG2 cells assessed as cell growth inhibition incubated for 72 hrs by SRB assay; format: functional, cell-based; settings: HepG2, 72 h; method in brief: as §1
Huh-7 [10] = experiment: Cytotoxicity against human Huh-7 cells assessed as cell growth inhibition incubated for 72 hrs by SRB assay; format: functional, cell-based; settings: Huh-7, 72 h; method in brief: as §1
Hep 3B2 = experiment: Cytotoxicity against human Hep3B cells assessed as cell growth inhibition incubated for 72 hrs by SRB assay; format: functional, cell-based; method in brief: as §1
Mahlavu [11] = experiment: Upregulation of intracellular ATP level in human Mahlavu cells at 5 uM incubated for 72 hrs by Kinase Glo assay; format: functional, cell-based; method in brief: as §2
[12] = target: Proto-oncogene tyrosine-protein kinase Src (Homo sapiens) (UniProt P12931); experiment: Inhibition of Src activation in human Huh-7 cells assessed as decrease in Cdk2 level at 5 uM incubated for 72 hrs by Western blot analysis; format: cell-based; method in brief: as §3
Huh-7 [13] = experiment: Cytotoxicity against human Huh-7 cells assessed as cell growth inhibition at 0.625 to 5 uM measured upto 72 hrs by RT-CES analysis; format: functional, cell-based; settings: dose 0.625-5 µM
Method in brief: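 Huh7 cells, 2000 per well, treated 24 h after seeding alongside DMSO control; cell index from impedance recorded every 30 min; plots for each concentration normalized to DMSO-treated cells.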

MCF7 = experiment: Cytotoxicity against human MCF7 cells assessed as cell growth inhibition incubated for 72 hrs by SRB assay; format: functional, cell-based; settings: MCF7, 72 h; method in brief: as §1
SNU-387 = experiment: Cytotoxicity against human SNU-387 cells assessed as cell growth inhibition incubated for 72 hrs by SRB assay; format: functional, cell-based; settings: SNU-387, 72 h; method in brief: as §1
[14] = Cytotoxicity against human FOCUS cells assessed as cell growth inhibition incubated for 72 hrs by SRB assay; format: functional, cell-based; method in brief: as §1
[15] = target: Proto-oncogene tyrosine-protein kinase Src (Homo sapiens) (UniProt P12931); experiment: Inhibition of Src activation in human Huh-7 cells assessed as decrease in phosphorylated Rb level at 5 uM incubated for 72 hrs by Western blot analysis; format: cell-based; method in brief: as §3
[16] = target: T1, Discoidin domain-containing receptor 2 (Homo sapiens) (UniProt Q16832); experiment: Inhibition of human DDR2 at 10 uM by Kinomescan profiling analysis relative to control; method in brief: as §4
T1 sequence (whole entry): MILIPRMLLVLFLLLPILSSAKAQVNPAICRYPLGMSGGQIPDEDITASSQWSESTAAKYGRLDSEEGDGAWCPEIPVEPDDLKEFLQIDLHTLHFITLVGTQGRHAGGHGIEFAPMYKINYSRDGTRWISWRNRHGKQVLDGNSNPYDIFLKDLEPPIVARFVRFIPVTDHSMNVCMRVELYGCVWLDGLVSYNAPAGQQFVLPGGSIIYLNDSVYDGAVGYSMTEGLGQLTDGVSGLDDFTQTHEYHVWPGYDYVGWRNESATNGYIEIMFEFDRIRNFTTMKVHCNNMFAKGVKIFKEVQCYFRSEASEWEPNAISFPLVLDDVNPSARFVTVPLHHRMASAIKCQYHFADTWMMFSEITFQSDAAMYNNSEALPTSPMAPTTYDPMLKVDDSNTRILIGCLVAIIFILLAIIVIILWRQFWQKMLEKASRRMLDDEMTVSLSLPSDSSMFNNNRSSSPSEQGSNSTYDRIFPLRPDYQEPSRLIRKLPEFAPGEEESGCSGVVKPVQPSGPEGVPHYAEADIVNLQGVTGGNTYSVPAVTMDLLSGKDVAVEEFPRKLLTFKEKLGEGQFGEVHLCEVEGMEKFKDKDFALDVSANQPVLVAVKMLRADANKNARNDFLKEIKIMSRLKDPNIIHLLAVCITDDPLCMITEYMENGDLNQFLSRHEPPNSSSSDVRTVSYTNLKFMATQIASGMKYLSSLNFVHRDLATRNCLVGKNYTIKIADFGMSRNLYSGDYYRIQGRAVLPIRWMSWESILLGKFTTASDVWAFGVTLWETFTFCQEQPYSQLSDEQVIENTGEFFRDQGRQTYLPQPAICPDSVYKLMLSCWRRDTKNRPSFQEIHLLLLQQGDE

Chain of Proto-oncogene tyrosine-protein kinase Src (Homo sapiens) (P12931 2-536 limits assumed): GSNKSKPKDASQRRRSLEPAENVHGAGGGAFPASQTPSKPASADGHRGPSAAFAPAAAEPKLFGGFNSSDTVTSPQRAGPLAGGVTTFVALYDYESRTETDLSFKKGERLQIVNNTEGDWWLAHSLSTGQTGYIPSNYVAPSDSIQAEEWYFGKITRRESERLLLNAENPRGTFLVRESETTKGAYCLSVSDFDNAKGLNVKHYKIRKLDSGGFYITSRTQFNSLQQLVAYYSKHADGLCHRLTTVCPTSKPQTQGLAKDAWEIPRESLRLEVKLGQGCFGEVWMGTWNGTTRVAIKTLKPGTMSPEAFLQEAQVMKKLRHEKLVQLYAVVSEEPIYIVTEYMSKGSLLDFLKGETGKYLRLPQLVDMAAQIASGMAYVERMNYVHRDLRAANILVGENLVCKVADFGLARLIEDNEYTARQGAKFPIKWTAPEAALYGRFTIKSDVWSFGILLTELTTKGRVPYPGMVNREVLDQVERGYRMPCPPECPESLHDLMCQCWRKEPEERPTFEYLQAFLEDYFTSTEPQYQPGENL
Chain of Tyrosine-protein kinase BTK (Homo sapiens) (Q06187 whole entry): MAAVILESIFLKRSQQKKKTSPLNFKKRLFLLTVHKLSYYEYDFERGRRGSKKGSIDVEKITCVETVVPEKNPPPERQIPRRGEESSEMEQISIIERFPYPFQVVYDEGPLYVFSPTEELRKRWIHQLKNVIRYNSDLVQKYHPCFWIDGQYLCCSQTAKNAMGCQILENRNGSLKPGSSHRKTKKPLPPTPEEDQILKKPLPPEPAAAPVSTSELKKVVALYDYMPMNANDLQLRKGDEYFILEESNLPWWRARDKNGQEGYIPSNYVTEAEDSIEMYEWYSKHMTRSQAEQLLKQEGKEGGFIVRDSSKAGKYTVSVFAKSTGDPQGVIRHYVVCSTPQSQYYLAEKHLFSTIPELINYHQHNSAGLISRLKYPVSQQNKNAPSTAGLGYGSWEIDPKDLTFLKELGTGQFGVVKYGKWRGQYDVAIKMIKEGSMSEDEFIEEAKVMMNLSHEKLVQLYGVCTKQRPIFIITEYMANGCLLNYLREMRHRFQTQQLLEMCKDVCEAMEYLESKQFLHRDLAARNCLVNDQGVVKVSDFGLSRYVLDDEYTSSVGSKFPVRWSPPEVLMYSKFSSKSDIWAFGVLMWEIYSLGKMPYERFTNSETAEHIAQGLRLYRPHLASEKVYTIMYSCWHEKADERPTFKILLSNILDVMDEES
Chain of ALK tyrosine kinase receptor (Homo sapiens) (Q9UM73 19-1620 limits assumed): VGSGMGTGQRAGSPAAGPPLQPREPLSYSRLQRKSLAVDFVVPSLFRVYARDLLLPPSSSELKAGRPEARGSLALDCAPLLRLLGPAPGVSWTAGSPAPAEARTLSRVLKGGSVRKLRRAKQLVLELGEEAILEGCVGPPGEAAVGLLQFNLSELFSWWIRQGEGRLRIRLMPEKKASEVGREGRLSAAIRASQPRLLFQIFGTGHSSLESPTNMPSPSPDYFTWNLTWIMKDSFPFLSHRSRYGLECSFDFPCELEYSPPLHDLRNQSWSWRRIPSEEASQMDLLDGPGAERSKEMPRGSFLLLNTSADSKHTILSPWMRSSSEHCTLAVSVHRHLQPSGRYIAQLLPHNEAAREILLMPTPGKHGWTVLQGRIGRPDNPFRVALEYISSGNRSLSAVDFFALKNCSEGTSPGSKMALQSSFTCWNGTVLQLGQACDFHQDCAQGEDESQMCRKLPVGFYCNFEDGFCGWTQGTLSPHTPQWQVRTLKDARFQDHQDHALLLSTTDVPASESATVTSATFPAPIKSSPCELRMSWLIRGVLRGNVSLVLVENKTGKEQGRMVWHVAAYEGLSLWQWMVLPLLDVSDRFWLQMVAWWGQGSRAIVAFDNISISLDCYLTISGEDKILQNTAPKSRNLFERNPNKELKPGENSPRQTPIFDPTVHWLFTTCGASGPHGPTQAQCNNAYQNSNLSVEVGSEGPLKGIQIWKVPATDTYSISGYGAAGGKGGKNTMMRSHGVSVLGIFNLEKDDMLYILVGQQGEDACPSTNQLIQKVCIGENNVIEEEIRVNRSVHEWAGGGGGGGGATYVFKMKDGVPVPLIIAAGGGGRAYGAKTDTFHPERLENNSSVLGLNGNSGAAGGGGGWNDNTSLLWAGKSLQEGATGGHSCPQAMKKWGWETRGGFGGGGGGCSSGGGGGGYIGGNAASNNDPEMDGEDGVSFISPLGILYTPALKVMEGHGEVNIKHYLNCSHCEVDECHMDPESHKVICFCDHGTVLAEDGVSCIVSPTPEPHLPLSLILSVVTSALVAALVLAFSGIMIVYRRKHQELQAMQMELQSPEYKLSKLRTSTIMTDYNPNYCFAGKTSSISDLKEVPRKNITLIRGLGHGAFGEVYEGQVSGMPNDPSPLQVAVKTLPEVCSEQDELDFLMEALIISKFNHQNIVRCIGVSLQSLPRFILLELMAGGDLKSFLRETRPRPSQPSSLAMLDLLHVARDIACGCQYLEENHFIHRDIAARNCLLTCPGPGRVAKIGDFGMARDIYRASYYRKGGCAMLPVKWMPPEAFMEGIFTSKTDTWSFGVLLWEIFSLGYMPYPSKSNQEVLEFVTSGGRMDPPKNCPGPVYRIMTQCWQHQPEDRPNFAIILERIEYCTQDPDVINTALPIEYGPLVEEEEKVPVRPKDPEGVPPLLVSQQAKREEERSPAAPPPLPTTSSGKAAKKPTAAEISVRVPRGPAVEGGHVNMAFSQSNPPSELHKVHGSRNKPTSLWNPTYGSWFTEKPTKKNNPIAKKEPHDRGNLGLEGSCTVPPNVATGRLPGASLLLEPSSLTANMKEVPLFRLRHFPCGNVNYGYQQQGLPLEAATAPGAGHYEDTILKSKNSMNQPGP

Compound: c1ccc(N2CCN(c3ncnc4c3ncn4C3CCCC3)CC2)cc1
- IC50 (Mahlavu [1]): 200 nM
- IC50 (SNU-423): 11000 nM
- IC50 (HCT-116): 2100 nM
- Activity (Huh-7 [2]): Active
- Activity (Huh-7 [3]): Active
- IC50 (SNU-182): 6000 nM
- Activity (Huh-7 [4]): Active
- inhibition [5]: Active
- IC50 (SNU-449): 2000 nM
- inhibition [6]: 1.9%
- inhibition [7]: 13%
- inhibition [8]: Active
- Activity (Huh-7 [9]): Active
- IC50 (SNU-398): 1200 nM
- IC50 (PLC): 4000 nM
- IC50 (SNU-475): 5800 nM
- IC50 (HepG2): 2400 nM
- IC50 (Huh-7 [10]): 1000 nM
- IC50 (Hep 3B2): < 100 nM
- Activity (Mahlavu [11]): Active
- inhibition [12]: Active
- growth inhibition (GI) (Huh-7 [13]): Active
- IC50 (MCF7): 100 nM
- IC50 (SNU-387): 13000 nM
- IC50 [14]: 600 nM
- inhibition [15]: Active

Compound: c1ccc(Oc2ccc(-c3ncnc4c3ncn4C3CCCC3)cc2)cc1
- IC50 (Mahlavu [1]): 100 nM
- IC50 (SNU-423): 9900 nM
- IC50 (HCT-116): 800 nM
- Activity (Huh-7 [2]): inactive
- Activity (Huh-7 [3]): Active
- IC50 (SNU-182): 65000 nM
- inhibition [16]: 6%
- Activity (Huh-7 [4]): Active
- IC50 (SNU-449): < 100 nM
- Activity (Huh-7 [9]): Active
- IC50 (SNU-398): 200 nM
- IC50 (PLC): 6500 nM
- IC50 (SNU-475): 2500 nM
- IC50 (HepG2): 2 nM
- IC50 (Huh-7 [10]): 700 nM
- IC50 (Hep 3B2): 100 nM
- Activity (Mahlavu [11]): inactive
- growth inhibition (GI) (Huh-7 [13]): Active
- IC50 (MCF7): 2800 nM
- IC50 (SNU-387): 20000 nM
- IC50 [14]: 500 nM
